pIC50: −log10 of the molar value.
Experiments:
[1] = molecular target: X (Homo sapiens, UniProt P28074); assay: In vitro proteasome activity assay, purified human 20S proteasome, Ac-WLA-AMC; format: biochemical
[2] = In vitro metabolic stability in mouse whole blood; format: in vitro ADME; settings: ICR mice, 1 μM, 0, 10 and 30 min, compared with YU102
How it was run: (§1)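 Matrices came from male 7-week-old ICR mice: whole blood with 25 IU/mL heparin, and liver homogenised in ice-cold PBS (2.5 mL/g). After pre-incubation at 37 °C, test compound was added to 1 μM final. Sampling was at 0, 10 and 30 min for blood and 0, 10 and 20 min for liver. […] Remaining drug was measured by LC-MS/MS.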

[3] = system: IL-1α; assay: Serum IL-1α levels in Tg2576 mice; format: in vivo, mouse; settings: 10 mg/kg twice weekly for 3 weeks, vs vehicle
How it was run: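 Serum from 9-month-old Tg2576 mice (dosed or vehicle) diluted 1:5, then incubated with IL-1α standards (seven serial twofold dilutions) on capture-antibody-coated plates for 2 h at room temperature. Five washes, detection antibody 1 h, avidin-HRP 30 min, five washes, substrate, stop with 2N H2SO4. Absorbance read at 450 nm; n=3.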

[4] = molecular target: LMP7 (Homo sapiens, UniProt P28062); assay: In-cellulo LMP7 inhibition in RPMI-8226/ABCB1 vs parental RPMI-8226 cells; format: cell-based; settings: Supple. Table S1
How it was run: (§2)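 Lysates (14,000 g, 20 min, 4 °C; 5 μg protein) in 20 mM Tris-HCl, 0.5 mM EDTA, 0.035% SDS, pH 8.0, received Ac-PAL-AMC (LMP2) or Ac-ANW-AMC (LMP7), each at 100 μM. Fluorescence (ex 360/em 460 nm) was read every minute for 1 h. IC50s were compared between lines.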

[5] = Observation of overt toxicity during treatment; format: in vivo; settings: Tg2576 or non-transgenic ICR mice during the test period
[6] = molecular target: LMP2 (Mus musculus, UniProt P28076); assay: LMP2 activity in brain homogenates after single intravenous dosing; format: in vivo; settings: ICR mice, single intravenous dosing 10 mg/kg, 1-hour post-dosing
[7] = system: Tg2576 mice; assay: Morris water maze, probe trial and passive avoidance in Tg2576 mice; format: in vivo, mouse; settings: 10 mg/kg twice weekly for 3 weeks
How it was run: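 Tg2576 mice (9-month-old, acclimatised one month) were injected with 10 mg/kg twice weekly for 3 weeks. Morris water maze training ran on days 1–5: hidden platform 1–1.5 cm below 25 ± 1 °C water, three 60-s trials daily from randomised starts. The probe trial on day 6 tracked swimming for 60 s and recorded time in the former platform quadrant by video. Student's t-test, n=5.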

[8] = system: retinal pigment epithelium (RPE); assay: RPE flat mounts, anti-β-catenin immunostaining; format: in vivo, mouse
How it was run: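 After behaviour testing, eyes from treated Tg2576 mice and from age-matched non-transgenic ICR mice were fixed in 4% paraformaldehyde (1 h, RT). Eyecups were dissected, retina removed, and RPE sheets permeabilised (0.2% Triton X-100, 15 min) and blocked (3% BSA, 1 h). Sheets were stained with anti-β-catenin (1:100, overnight 4 °C), then Alexa 555 secondary (1:1000, 2 h RT), and imaged by confocal microscopy. Images are representative of 3 independent replicates.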

[9] = molecular target: T1, ABCG2 (Homo sapiens, UniProt Q9UNQ0); assay: ABCG2 interaction assay; format: cell-based; settings: MDCKII/ABCG2 cells, PhA 1 μM; DB-60 (20) 2 or 5 μM, Ko143 0.2 μM
T1 sequence (Q9UNQ0 1-655): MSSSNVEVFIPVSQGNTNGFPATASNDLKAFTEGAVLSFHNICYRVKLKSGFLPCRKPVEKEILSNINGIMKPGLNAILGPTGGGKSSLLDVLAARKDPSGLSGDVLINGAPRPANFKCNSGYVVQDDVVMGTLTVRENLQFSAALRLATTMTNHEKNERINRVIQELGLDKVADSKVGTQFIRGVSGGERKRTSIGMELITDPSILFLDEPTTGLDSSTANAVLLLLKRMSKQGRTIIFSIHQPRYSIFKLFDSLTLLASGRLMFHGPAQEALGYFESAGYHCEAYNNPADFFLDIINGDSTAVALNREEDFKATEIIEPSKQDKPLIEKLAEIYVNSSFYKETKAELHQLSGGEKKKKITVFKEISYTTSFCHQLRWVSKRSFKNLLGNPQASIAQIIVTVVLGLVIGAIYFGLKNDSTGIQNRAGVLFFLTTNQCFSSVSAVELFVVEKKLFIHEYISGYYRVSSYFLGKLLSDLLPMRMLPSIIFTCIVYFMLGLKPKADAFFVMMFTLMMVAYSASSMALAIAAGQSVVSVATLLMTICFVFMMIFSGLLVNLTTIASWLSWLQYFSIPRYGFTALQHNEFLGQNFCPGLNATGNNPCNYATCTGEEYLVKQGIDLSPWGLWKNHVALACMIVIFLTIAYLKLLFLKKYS

[10] = system: IL-1α; assay: IL-1α release by LPS-activated BV-2 cells; format: cell-based, murine; settings: LPS 1 μg/mL
How it was run: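 BV-2 microglia were stimulated with LPS (1 μg/mL). IL-1α in the culture supernatants was measured by sandwich ELISA. Supernatants and standards (seven serial twofold dilutions) sat overnight at 4 °C on capture-antibody plates, then went through detection antibody (1 h), avidin-HRP (30 min), substrate, and a 2N H2SO4 stop. A450 was read. Three technical replicates, SD shown.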

[11] = In vitro metabolic stability in mouse liver homogenates; format: in vitro ADME; settings: ICR mice, 1 μM, 0, 10 and 20 min, compared with YU102
How it was run: as §1

[12] = molecular target: T2, LMP2 (Homo sapiens, UniProt P28065); assay: In-cellulo LMP2 inhibition in RPMI-8226/ABCB1 vs parental RPMI-8226 cells; format: cell-based; settings: either cell line
How it was run: as §2

[13] = molecular target: T2, LMP2; assay: In vitro proteasome activity assay, purified human 20S proteasome, Ac-PAL-AMC; format: biochemical; settings: P3-proline substitution of 21, purified proteasome

pIC50 [1] | Structure (SMILES) | LMP2 inhibitory potency compared with 21 [13] | further results
< 5.00 | CC(C)C[C@H](NC(=O)[C@@H]1Cc2ccc(cc2)OCCCCCCC(=O)N2CCC[C@H]2C(=O)N1)C(=O)[C@@]1(C)CO1 [compound 16, (1^2S,4S)-N-((S)-4-Methyl-1-((R)-2-methyloxiran-2-yl)-1-oxopentan-2-yl)-2,14-dioxo-7-oxa-3-aza-1(2,1)-pyrrolidina-6(1,4)-benzenacyclotetradecaphane-4-carboxamide] | – | –
– | C[C@]1(C(=O)[C@H](Cc2ccccc2)NC(=O)[C@@H]2Cc3ccc(cc3)OCCCCCCCC(=O)N3CCC[C@H]3C(=O)N2)CO1 [compound 20, (1^2S,4S)-N-((S)-1-((R)-2-Methyloxiran-2-yl)-1-oxo-3-phenylpropan-2-yl)-2,15-dioxo-7-oxa-3-aza-1(2,1)-pyrrolidina-6(1,4)-benzenacyclopentadecaphane-4-carboxamide] | – | metabolic stability in whole blood [2]: greater metabolic stability than YU102; serum levels of IL-1α [3]: lower in Tg2576 mice receiving DB-60 (20) treatment than the control mice; fold decrease of LMP7 inhibition, RPMI-8226/ABCB1 vs parental RPMI-8226 [4]: ~ 2 fold; overt toxicity [5]: No sign of overt toxicity; inhibition of LMP2 activity in brain homogenates [6]: no appreciable inhibition of the LMP2 activity; probe trial: percentage of time spent in the target quadrant ([7]; day 6, vs control): higher than control mice; passive avoidance test: step-through latency ([7]; days 7-8, vs control): performed better in a fear-aggravated test (passive avoidance) than control mice; RPE structure in Tg2576 mice ([8]; Tg2576 mice after behavior tests, anti-β-catenin staining): displayed the orderly structure; RPE structural integrity in non-transgenic ICR mice ([8]; age-matching non-transgenic ICR mice treated with DB-60 (20)): not affected; inhibition of the ABCG2-mediated efflux of PhA (cellular accumulation of PhA) [9]: no inhibition of the ABCG2-mediated efflux of PhA; release of IL-1α by LPS-activated microglial BV-2 cells [10]: decreased the release of IL-1α; stability in liver homogenates [11]: superior to YU102
< 5.00 | C[C@]1(C(=O)[C@H](Cc2ccccc2)NC(=O)[C@@H]2COCCCCCC(=O)N3CCC[C@H]3C(=O)N2)CO1 [compound 25, (3S,15aS)-N-((S)-1-((R)-2-Methyloxiran-2-yl)-1-oxo-3-phenylpropan-2-yl)-1,11-dioxotetradecahydropyrrolo[2,1-f][1]oxa[4,7]diazacyclotridecine-3-carboxamide] | – | –
< 5.00 | CC(C)C[C@H](NC(=O)[C@@H]1COCCCCCC(=O)NCC(=O)N2CCC[C@H]2C(=O)N1)C(=O)[C@@]1(C)CO1 [compound 26, (3S,18aS)-N-((S)-4-Methyl-1-((R)-2-methyloxiran-2-yl)-1-oxopentan-2-yl)-1,11,14-trioxohexadecahydro-6H-pyrrolo[2,1-f][1]oxa[4,7,10]triazacyclohexadecine-3-carboxamide] | – | LMP2 inhibition in RPMI-8226/ABCB1 and parental RPMI-8226 cells [12]: no LMP2 inhibition in either cell line
< 5.00 | CC(C)C[C@H](NC(=O)[C@@H]1COCCCCCC(=O)N2C[C@H](F)C[C@H]2C(=O)N1)C(=O)[C@@]1(C)CO1 [compound 32, (3S,14S,15aS)-14-Fluoro-N-((S)-4-methyl-1-((R)-2-methyloxiran-2-yl)-1-oxopentan-2-yl)-1,11-dioxotetradecahydropyrrolo[2,1-f][1]oxa[4,7]diazacyclotridecine-3-carboxamide] | substantial decrease in the LMP2 inhibitory potency | –
< 5.00 | CC(C)C[C@H](NC(=O)[C@@H]1COCCCCCC(=O)N2CC(F)(F)C[C@H]2C(=O)N1)C(=O)[C@@]1(C)CO1 [compound 33, (3S,15aS)-14,14-Difluoro-N-((S)-4-methyl-1-((R)-2-methyloxiran-2-yl)-1-oxopentan-2-yl)-1,11-dioxotetradecahydropyrrolo[2,1-f][1]oxa[4,7]diazacyclotridecine-3-carboxamide] | LMP2 inhibitory potency similar to 21 | –
< 5.00 | CC(C)C[C@H](NC(=O)[C@@H]1COCCCCCC(=O)N2CCC[C@@]2(C)C(=O)N1)C(=O)[C@@]1(C)CO1 [compound 34, (3S,15aS)-15a-Methyl-N-((S)-4-methyl-1-((R)-2-methyloxiran-2-yl)-1-oxopentan-2-yl)-1,11-dioxotetradecahydropyrrolo[2,1-f][1]oxa[4,7]diazacyclotridecine-3-carboxamide] | substantial decrease in the LMP2 inhibitory potency | –
< 5.00 | CC(C)C[C@H](NC(=O)[C@@H]1COCCCCCC(=O)N2CC[C@H]2C(=O)N1)C(=O)[C@@]1(C)CO1 [compound 35, (10S,13S)-N-((S)-4-Methyl-1-((R)-2-methyloxiran-2-yl)-1-oxopentan-2-yl)-2,12-dioxo-8-oxa-1,11-diazabicyclo[11.2.0]pentadecane-10-carboxamide] | LMP2 inhibitory potency similar to 21 | –
< 5.00 | CC(C)C[C@H](NC(=O)[C@@H]1COCCCCCC(=O)N2CCCC[C@H]2C(=O)N1)C(=O)[C@@]1(C)CO1 [compound 36, (3S,16aS)-N-((S)-4-Methyl-1-((R)-2-methyloxiran-2-yl)-1-oxopentan-2-yl)-1,11-dioxotetradecahydro-2H-pyrido[2,1-f][1]oxa[4,7]diazacyclotridecine-3-carboxamide] | substantial decrease in the LMP2 inhibitory potency | –

Structure (SMILES) | pIC50 [1] | LMP2 inhibitory potency compared with 21 [13] | further results
CC(C)C[C@H](NC(=O)[C@@H]1COCCCCCCC(=O)NCC(=O)N2CCC[C@H]2C(=O)N1)C(=O)[C@@]1(C)CO1 [compound 27, (3S,19aS)-N-((S)-4-Methyl-1-((R)-2-methyloxiran-2-yl)-1-oxopentan-2-yl)-1,12,15-trioxooctadecahydropyrrolo[2,1-f][1]oxa[4,7,10]triazacycloheptadecine-3-carboxamide] | < 5.00 | – | LMP2 inhibition in RPMI-8226/ABCB1 and parental RPMI-8226 cells [12]: no LMP2 inhibition in either cell line
